CHRM1 PAM – human M1 muscarinic receptor positive allosteric modulators, primary screen, CHO-K1 cells, Fluo-8 calcium fluorescence, 1536-well; CHO-K1 hM1, ACh EC20; 0% = ACh EC20, 100% = maximal ACh; activation, % at 3 µM; 360,000 compounds, 0.088% hits; AID 588819, 2011; in the data active = activation above about 19%, passing the limit was not always enough
Target sequence (P11229 whole entry, looked up): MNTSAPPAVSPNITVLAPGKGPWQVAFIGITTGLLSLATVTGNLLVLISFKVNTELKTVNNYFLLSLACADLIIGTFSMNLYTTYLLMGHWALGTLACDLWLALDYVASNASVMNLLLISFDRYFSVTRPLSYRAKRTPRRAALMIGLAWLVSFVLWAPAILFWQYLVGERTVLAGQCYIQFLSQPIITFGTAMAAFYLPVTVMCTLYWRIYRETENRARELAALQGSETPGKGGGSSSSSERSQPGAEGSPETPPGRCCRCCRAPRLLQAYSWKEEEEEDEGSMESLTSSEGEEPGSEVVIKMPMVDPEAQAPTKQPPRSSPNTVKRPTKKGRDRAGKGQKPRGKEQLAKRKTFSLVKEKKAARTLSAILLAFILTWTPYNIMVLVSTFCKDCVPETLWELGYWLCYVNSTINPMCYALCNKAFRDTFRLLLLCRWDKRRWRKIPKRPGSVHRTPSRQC
M1 antag – human M1 muscarinic receptor antagonists, primary screen, CHO-K1 cells, Fluo-8 calcium fluorescence, 1536-well; Muscarinic acetylcholine receptor M1 (Homo sapiens), P11229; CHO-K1 hM1, ACh EC80 antagonist; inhibition, % at 3 µM; 360,000 compounds, 1.3% hits;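 active = percent inhibition above its own plate's cutoff, namely the mean of that plate's compound wells plus 3 SD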;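 note: peak over basal fluorescence ratio during 140 s after agonist addition; 0% = ACh EC80 plus DMSO and 100% = DMSO alone without agonist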
CHRM5 antagonist – human M5 muscarinic receptor antagonists, primary screen, CHO cells, Fluo-8 calcium fluorescence | 360,000 compounds, 0.59% hits | Muscarinic acetylcholine receptor M5 (Homo sapiens), P08912 | CHO-hM5 cells, ACh EC80 | inhibition, % at 3 µM;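 active = inhibition above a per-plate cutoff, the mean of that plate's test compounds plus 3 SD, cut at about 27% in these data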;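 note: 0% = acetylcholine EC80 with DMSO and 100% = DMSO without agonist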
M5 ag – human M5 muscarinic receptor agonists, primary screen, CHO-K1 cells, Fluo-8 calcium fluorescence. AID 624037, 2012. activation, % at 3 µM. Muscarinic acetylcholine receptor M5 (Homo sapiens), P08912. CHO-K1 hM5 cells; 0% DMSO wells, 100% maximal acetylcholine response. 360,000 compounds, 0.19% hits;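 active = activation above the run's mean over test compounds plus 3 SD, cut at about 23% in these data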;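 note: signal is peak over basal fluorescence ratio across the kinetic read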
M1 ag – human M1 muscarinic receptor agonists, primary screen, Fluo-8 calcium fluorescence, CHO-K1 cells, HTS. Muscarinic acetylcholine receptor M1 (Homo sapiens), P11229. CHO-K1 hM1, agonist mode; 0% DMSO, 100% acetylcholine EC100. activation, % at 3 µM. 360,000 compounds, 0.33% hits. AID 588814, 2011;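 active = activation above the run's mean compound activation plus 3 SD, cut at about 16% in these data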;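 note: peak over basal fluorescence ratio within a 140 s kinetic read after compound addition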
CHRM5 PAM – human M5 muscarinic receptor positive allosteric modulators, primary screen, CHO-K1 cells, Fluo-8 calcium fluorescence | Muscarinic acetylcholine receptor M5 (Homo sapiens), P08912 | CHO-K1 hM5, ACh EC20 PAM; 0% = ACh EC20, 100% = ACh EC100 | activation, % at 3 µM | 360,000 compounds, 0.3% hits;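 active = activation above the run cutoff, the mean activation of all test compounds plus 3 SD, cut at about 18% in these data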
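System: CHO-K1 cell line with stable human muscarinic M5 receptor expression | Also added: EC20 acetylcholine as agonist stimulus | Compound: One concentration, 3 µM final (nominal) | Timing: Fluo-8 loading 80 min at 37 °C plus 30 min room temperature | Measured by: Fluo-8 calcium dye fluorescence, kinetic read | Read-out basis: % activation, ACh-normalized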
* = called active by the depositor; . = not tested or not shown. The list is not random: actives were taken first. Their share in the collection is about 2%.

SMILES	CHRM1 PAM	M1 antag	CHRM5 antagonist	M5 ag	M1 ag	CHRM5 PAM
Cc1ccccc1C(=O)NC1CCN(CC(=O)Nc2c(C)cccc2C)CC1	7	-10	-6	-7	-2	32*
OCC1(Cc2ccc(Cl)cc2)CCN(Cc2ccc(Oc3ncccn3)cc2)CC1	-32	44*	2	-10	-14	-11
CC(C)[C@H](NC(=O)OC(C)(C)C)c1cc(C(=O)NC2CC2)c(N)s1	.	.	4	-1	.	-3
Cc1cc(C)n2ncc(C(=O)NCCc3ccccc3)c2n1	7	-25	3	1	-3	4
CCOC(=O)C1CCN(Cc2ccc(C(=O)OC)cc2)CC1	-20	67*	3	-7	43*	-4
Cc1cccc(NC(=O)/C(C#N)=C\c2cn(CC(=O)O)c3ccccc23)c1	-5	2	28*	-4	-3	-12
OC1(C#CCCN2CCCCC2)c2ccccc2-c2ccccc21	-27	99*	90*	-17	-8	-35
CCOC(=O)Cn1c(=O)oc2cc(S(=O)(=O)NC3CCCCC3)ccc21	-20	32*	11	2	-1	-11
COc1ccccc1C(C[N+](=O)[O-])c1c(N)n(C)c(=O)n(C)c1=O (stereo not given)	13	-10	7	-2	-1	0
CCC(=O)N1CCCC1(C)C(=O)Nc1ccc2scnc2c1 (stereo not given)	14	10	1	0	6	0
CN(Cc1ccc(F)cc1)C(=O)C(Cc1ccccc1)NC(=O)c1ccccc1 (stereo not given)	-11	27	15	3	-1	-24
CC(C)=N/N=C(\c1cccc([N+](=O)[O-])c1)C12CN3CN(CN(C3)C1)C2	-21	62*	9	-7	15	-19
O=C(CN1c2cccc3cccc(c23)S1(=O)=O)NCCc1ccccc1	10	-4	1	4	1	8
COC1OC(COC(=O)c2ccccc2)C(OC(=O)c2ccccc2)C1OC(=O)c1ccccc1 (stereo not given)	4	3	-1	-4	-1	-8
CCOC(=O)N1CCC(N2CCCC(C(=O)c3cccc(OC(C)C)c3)C2)CC1 (stereo not given)	-18	30	1	-21	-7	-2
c1ccc(CCNc2ncnc3ccccc23)cc1	-12	24	30*	6	-4	-16
Cc1ccc(-c2nnn(CC(=O)N3CCN(c4ccccc4)CC3)n2)o1	30*	-21	-6	1	4	2
CC(C)C1C(=O)N(Cc2cn(CCC3OCCO3)nn2)CCS(=O)(=O)N1Cc1ccc(-c2ccc(Cl)cc2)cc1 (stereo not given)	2	-4	10	0	-4	-4
C#CCCCCCCC#CCN(C)C	-17	21	9	0	41*	-4
CC(C)c1ccc(CNC(=O)C(=O)Nc2nccs2)cc1	-5	8	6	-3	-5	-1
COc1ccc(CCN(C)Cc2c(O)ccc3cc(Br)ccc23)cc1OC	10	-12	5	-1	-5	-2
Cc1cc(=O)oc2c(C)c(OC(C)C(=O)Nc3ccc(N4CCC(C)CC4)cc3)ccc12 (stereo not given)	9	-10	-14	-2	-4	21*
O=S(=O)(Nc1ccc(-c2cn3c(n2)SCC3)cc1)c1cc(F)ccc1F	5	-9	1	2	-1	-1

From PubChem
